Experiments:
Plasmodium falciparum [1] = assay: Antiplasmodial activity against chloroquine-sensitive ring stage Plasmodium falciparum 3D7 infected in human red blood cells after 48 hrs; format: functional, organism-based; details: 3D7, 48 h
Heme = assay: Binding affinity to heme by UV-visible titration
Outline: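 Hematin monomer (FPIX-OH, 10 μM) in pH 5.5 HEPES-buffered 40% DMSO v/v at 25 C, titrated with ligand from 100 μM solution until above hematin concentration. Stirred 1 min per addition; spectra 230–500 nm, Soret change at 402 nm. Absorbance dilution-corrected, nonlinear fit for Kd; Kass calculated from Kd.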

[2] = Inhibition of Plasmodium falciparum falcipain 3
Plasmodium falciparum [3] = assay: Antiplasmodial activity against chloroquine-sensitive, mefloquine-resistant ring stage Plasmodium falciparum D6 infected in human red blood cells after 48 hrs; format: functional, organism-based; details: D6, 48 h
[4] = Selectivity index, ratio of IC50 for african green monkey Vero cells to IC50 for chloroquine-resistant ring stage Plasmodium falciparum W2; format: toxicity, cell-based; details: read-out: Ratio IC50
Outline: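 Vero IC50 divided by W2 IC50. Vero: 15000 cells/well adhered overnight, then log dilutions from 30 mg/mL DMSO stock for 48 h. MTT 0.5 mg/mL final for 2 h at 37 C, formazan dissolved in 95% ethanol, A570 read against DMSO vehicle as 100% viability. W2: 48 h YOYO-1 flow-cytometric growth assay in human erythrocytes.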

Plasmodium falciparum [5] = assay: Antiplasmodial activity against chloroquine and pyrimethamine-resistant ring stage Plasmodium falciparum V1/S infected in human red blood cells after 48 hrs; format: functional, organism-based
Nucleic Acid = assay: Binding affinity to s(GATCCTAGGATC)2-DNA by fluorescence spectroscopy; format: nucleic-acid assay
Outline: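 Buffer 0.01 M phosphate pH 7.4, 0.1 M NaCl, 25.0 C, 1 cm quartz cuvettes. Fluorescence: excitation 339 nm, emission 450–500 nm. Dilution-corrected intensity change fitted to single-site binding for Kd; Kass taken as 1/Kd.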

[6] = Inhibition of Plasmodium falciparum falcipain 2
Plasmodium falciparum [7] = assay: Resistance index, ratio of IC50 for chloroquine-resistant ring stage Plasmodium falciparum W2 to IC50 for chloroquine-sensitive ring stage Plasmodium falciparum 3D7; format: functional
Outline: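 W2 IC50 divided by 3D7 IC50. Both were measured by 48 h YOYO-1 flow-cytometric growth assay on sorbitol-synchronised 1% ring-stage cultures in human erythrocytes at 37 C under 3% O2.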

Plasmodium falciparum [8] = assay: Antiplasmodial activity against chloroquine-resistant ring stage Plasmodium falciparum W2 infected in human red blood cells after 48 hrs; format: functional, organism-based; details: W2, 48 h
Vero = assay: Cytotoxicity against african green monkey Vero cells after 48 hrs by MTT assay; format: cell-based; details: Chlorocebus sabaeus
Outline: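 Vero monkey kidney cells in DMEM with 10% FBS at 37 C, 7% CO2; seeded 15000 cells/well and adhered overnight. Log dilutions from 30 mg/mL DMSO stock, 48 h exposure. MTT at 0.5 mg/mL final for 2 h; formazan dissolved in 95% ethanol, read at 570 nm. Viability relative to DMSO-medium wells; IC50 from concentration–viability curve; doxorubicin as standard.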

`CN(C)CC(C)(C)CNc1c2ccccc2[n+](C)c2c1[nH]c1ccccc12.[Cl-]` showed an IC50 (Plasmodium falciparum [1]) of 0.146 µM, a Ka (Heme) of 0.069 ×10⁶ /M and an IC50 [2] of 26 µM. For the same compound, the IC50 (Plasmodium falciparum [3]) was 0.25 µM, the selectivity ratio [4] was 18 and the IC50 (Plasmodium falciparum [5]) was 0.144 µM. The Ka (Nucleic Acid) was 2.6 ×10⁶ /M, the IC50 [6] was 33.5 µM and the “Ratio IC50” value (Plasmodium falciparum [7]) was 1.3.

For `CCN(CC)c1c2ccccc2[n+](C)c2c1[nH]c1ccccc12.[Cl-]`, the IC50 (Plasmodium falciparum [1]) was 2.21 µM, the Ka (Heme) was 0.19 ×10⁶ /M and the IC50 (Plasmodium falciparum [8]) was 1.25 µM. The IC50 [2] was 46.3 µM, the IC50 (Plasmodium falciparum [3]) was 1.29 µM and the selectivity ratio [4] was 2. The IC50 (Plasmodium falciparum [5]) was 1.77 µM, the Ka (Nucleic Acid) was 0.47 ×10⁶ /M and the IC50 [6] was 18 µM. The “Ratio IC50” value (Plasmodium falciparum [7]) was 0.7.

Work on `CC(C)CN1CCC(Nc2c3ccccc3[n+](C)c3c2[nH]c2ccccc23)CC1.[Cl-]` yielded an IC50 (Plasmodium falciparum [1]) of 0.07 µM, a Ka (Heme) of 0.227 ×10⁶ /M and an IC50 (Plasmodium falciparum [8]) of 0.07 µM. For the same compound, the IC50 [2] was 16 µM, the IC50 (Plasmodium falciparum [3]) was 0.086 µM and the selectivity ratio [4] was 70. It also gave an IC50 (Plasmodium falciparum [5]) of 0.076 µM, a Ka (Nucleic Acid) of 0.74 ×10⁶ /M and an IC50 [6] of 10.5 µM. For the same compound, the “Ratio IC50” value (Plasmodium falciparum [7]) was 0.9.

In the case of `CC(C)NCCCNc1c2ccccc2[n+](C)c2c1[nH]c1ccccc12.[Cl-]`, the IC50 (Plasmodium falciparum [1]) is reported as 0.0261 µM, the Ka (Heme) is reported as 0.2 ×10⁶ /M and the IC50 (Plasmodium falciparum [3]) is reported as 0.034 µM. It also gave a selectivity ratio [4] of 125, an IC50 (Plasmodium falciparum [5]) of 0.028 µM and a Ka (Nucleic Acid) of 5 ×10⁶ /M. For the same compound, the IC50 [6] was over 25 µM and the “Ratio IC50” value (Plasmodium falciparum [7]) was 0.8.

`C[n+]1c2ccccc2c(NCCCN2CCCCC2)c2[nH]c3ccccc3c21.[Cl-]` gave an IC50 (Plasmodium falciparum [1]) of 0.023 µM, a Ka (Heme) of 0.161 ×10⁶ /M and an IC50 (Vero) of 20 µM. The IC50 (Plasmodium falciparum [3]) was 0.034 µM, the selectivity ratio [4] was 56 and the IC50 (Plasmodium falciparum [5]) was 0.028 µM. The Ka (Nucleic Acid) was 5.3 ×10⁶ /M and the “Ratio IC50” value (Plasmodium falciparum [7]) was 1.3.

`CCN(CC)CCCC(C)Nc1c2ccccc2[n+](C)c2c1[nH]c1ccccc12.[Cl-]` (centres undefined) showed an IC50 (Plasmodium falciparum [1]) of 0.145 µM, a Ka (Heme) of 0.062 ×10⁶ /M and an IC50 (Plasmodium falciparum [8]) of 0.122 µM. The IC50 [2] was 7 µM, the IC50 (Plasmodium falciparum [3]) was 0.161 µM and the selectivity ratio [4] was 103. It also gave an IC50 (Plasmodium falciparum [5]) of 0.274 µM, a Ka (Nucleic Acid) of 4.3 ×10⁶ /M and an IC50 [6] of 11.6 µM. For the same compound, the “Ratio IC50” value (Plasmodium falciparum [7]) was 0.4.

In the case of `CCN(CC)CCCCNc1c2ccccc2[n+](C)c2c1[nH]c1ccccc12.[Cl-]`, the IC50 (Plasmodium falciparum [1]) is reported as 0.0223 µM, the Ka (Heme) is reported as 0.15 ×10⁶ /M and the IC50 (Vero) is reported as 10 µM. It also gave an IC50 (Plasmodium falciparum [8]) of 0.029 µM, an IC50 (Plasmodium falciparum [3]) of 0.071 µM and a selectivity ratio [4] of 358. For the same compound, the IC50 (Plasmodium falciparum [5]) was 0.066 µM, the Ka (Nucleic Acid) was 9 ×10⁶ /M and the “Ratio IC50” value (Plasmodium falciparum [7]) was 0.4.

Compound `C[n+]1c2ccccc2c(NCCCN)c2[nH]c3ccccc3c21.[Cl-]` has an IC50 (Plasmodium falciparum [1]) of 0.054 µM, a Ka (Heme) of 0.18 ×10⁶ /M and an IC50 (Vero) of 10 µM. The IC50 (Plasmodium falciparum [8]) was 0.026 µM, the IC50 [2] was 14 µM and the IC50 (Plasmodium falciparum [3]) was 0.071 µM. The selectivity ratio [4] was 371, the IC50 (Plasmodium falciparum [5]) was 0.133 µM and the Ka (Nucleic Acid) was 0.25 ×10⁶ /M. The IC50 [6] was 11 µM and the “Ratio IC50” value (Plasmodium falciparum [7]) was 0.2.

`C[n+]1c2ccccc2c(NCCN)c2[nH]c3ccccc3c21.[Cl-]` showed an IC50 (Plasmodium falciparum [1]) of 0.115 µM, a Ka (Heme) of 0.127 ×10⁶ /M and an IC50 (Vero) of 60 µM. The IC50 (Plasmodium falciparum [8]) was 0.089 µM, the IC50 [2] was over 25 µM and the IC50 (Plasmodium falciparum [3]) was 0.107 µM. For the same compound, the selectivity ratio [4] was 678, the IC50 (Plasmodium falciparum [5]) was 0.156 µM and the Ka (Nucleic Acid) was 0.85 ×10⁶ /M. The IC50 [6] was 6.3 µM and the “Ratio IC50” value (Plasmodium falciparum [7]) was 0.6.

Work on `CN(C)CCCNc1c2ccccc2[n+](C)c2c1[nH]c1ccccc12.[Cl-]` yielded an IC50 (Plasmodium falciparum [1]) of 0.024 µM, a Ka (Heme) of 0.066 ×10⁶ /M and an IC50 (Plasmodium falciparum [8]) of 0.02 µM. It also gave an IC50 [2] of over 50 µM, an IC50 (Plasmodium falciparum [3]) of 0.046 µM and a selectivity ratio [4] of 109. It also gave an IC50 (Plasmodium falciparum [5]) of 0.051 µM, a Ka (Nucleic Acid) of 3 ×10⁶ /M and an IC50 [6] of 34 µM. The “Ratio IC50” value (Plasmodium falciparum [7]) was 0.4.

Compound `C[n+]1c2ccccc2c(NCCCCN)c2[nH]c3ccccc3c21.[Cl-]` has an IC50 (Plasmodium falciparum [1]) of 0.19 µM, a Ka (Heme) of 0.147 ×10⁶ /M and an IC50 (Vero) of over 85 µM. It also gave an IC50 (Plasmodium falciparum [8]) of 0.065 µM, an IC50 (Plasmodium falciparum [3]) of 0.245 µM and a selectivity ratio [4] of 1310. For the same compound, the IC50 (Plasmodium falciparum [5]) was 0.422 µM, the Ka (Nucleic Acid) was 1.4 ×10⁶ /M and the “Ratio IC50” value (Plasmodium falciparum [7]) was 0.2.

In the case of `C[n+]1c2ccccc2c(Nc2ccccc2)c2[nH]c3ccccc3c21.[Cl-]`, the IC50 (Plasmodium falciparum [1]) is reported as 0.291 µM, the Ka (Heme) is reported as 0.155 ×10⁶ /M and the IC50 (Plasmodium falciparum [8]) is reported as 0.265 µM. For the same compound, the IC50 (Plasmodium falciparum [3]) was 0.154 µM, the selectivity ratio [4] was 2 and the IC50 (Plasmodium falciparum [5]) was 0.128 µM. The Ka (Nucleic Acid) was 0.51 ×10⁶ /M, the IC50 [6] was 14 µM and the “Ratio IC50” value (Plasmodium falciparum [7]) was 0.2.

Reference: ChEMBL document CHEMBL1671820, “Incorporation of basic side chains into cryptolepine scaffold: structure-antimalarial activity relationships and mechanistic studies” (J Med Chem, 2011)
